# Screens from PubChem.
# core dimer inh – HCV core protein dimerization inhibition; TR-FRET GST/Flag-core106 dimerization, 1536-well; inhibition, % at 5 µM; 300,000 compounds, 0.33% hits; AID 1899;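 active means inhibition above the mean of all tested compounds plus 3 SD, set per screening campaign, cut at about 45% in these data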
#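 System: GST/Flag-tagged HCV core106 proteins. Incubation: compound-protein-antibody incubation 4 h at 22.5 °C. Technique: HTRF with 340 nm excitation, 617/671 nm emission. Medium: KF-containing HEPES buffer, pH 7.45, DTT, CHAPS, BSA. Read-out: inhibition (%) from 671 over 617 nm ratio. Also added: Eu(K)-anti-GST 90 ng/mL plus XL665-anti-Flag 1 µg/mL.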
# HCV NS3 hel inh – inhibitors of Hepatitis C virus NS3 helicase. NS3 helicase DNA unwinding, Cy5 molecular beacon fluorescence. inhibition, % at 10.9 µM. 290,000 compounds, 0.56% hits. AID 1800;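 active means inhibition above the mean of all tested compounds plus 3 SD, set per campaign, cut at about 35% in these data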;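 further: 0% = DMSO wells and 100% = thioflavine S control wells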
#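 test system = hepatitis C virus NS3 helicase domain fragment enzyme | reagent = annealed dual-labelled DNA beacon duplex, ATP-started | times = 1 h at 25 °C | detection = Cy5 fluorescence, 0 and 60 min reads | read-out basis = percent inhibition from t60/t0 fluorescence ratio | control set = DMSO and thioflavine S | replication = one well per compound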
# p-CIP stab down – lowers stability of the mouse p/CIP coactivator protein. decrease of EGFP signal, % at 10 µM. 290,000 compounds, 0.01% hits. F442A p/CIP-EGFP cells, EGFP fluorescence, 16 h. Q05BA5;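 active means EGFP signal decrease of at least 30% at 10 µM or well 3 SD below plate mean, unless failing retest; inactive means the rest, including hits failing retest or dose response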
# GPR7 antag – human neuropeptides B/W receptor 1 antagonism; GPR7-expressing cells, fluorescence antagonist assay; 290,000 compounds, 1.1% hits; inhibition, % at 4.4 µM; AID 1861; in the data active means inhibition above about 16%, passing the limit was not always enough;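 further: cells stimulated with the agonist NPW; 0% = agonist with vehicle and 100% = vehicle without agonist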
# Target sequence (P48145 whole entry, looked up): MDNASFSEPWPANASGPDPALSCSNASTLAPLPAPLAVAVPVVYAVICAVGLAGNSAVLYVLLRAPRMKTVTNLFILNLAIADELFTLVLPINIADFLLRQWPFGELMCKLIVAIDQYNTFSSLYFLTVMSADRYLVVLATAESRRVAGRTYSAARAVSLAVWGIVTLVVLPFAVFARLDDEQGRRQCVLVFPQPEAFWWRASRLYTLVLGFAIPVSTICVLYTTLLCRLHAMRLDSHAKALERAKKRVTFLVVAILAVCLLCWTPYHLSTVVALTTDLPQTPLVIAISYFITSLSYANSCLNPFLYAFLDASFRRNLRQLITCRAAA
# DNA FID counter – counter-screen for HCV NS3 helicase inhibitors: DNA intercalator displacement; AID 1845; DNA fluorescent intercalator displacement, fluorescence; inhibition, % at 7.9 µM; 290,000 compounds, 0.17% hits; in the data active means inhibition above about 37%;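 further: 0% = vehicle and 100% = reference compound; higher means more ethidium bromide displaced from hairpin DNA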
# GPR7 antag cf – confirmation of human GPR7 antagonists | shares compounds with GPR7 antag | GPR7-expressing cells, calcium fluorescence antagonist mode | AID 1952 | inhibition, % at 4.4 µM | 2,400 compounds, 52% hits; in the data active means inhibition above about 24%;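 further: stimulated with the GPR7 agonist NPW; 0% = agonist plus vehicle and 100% = vehicle alone without agonist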
# MCHR1 antagonist – antagonizes human MCHR1, a GPR7 antagonist counter-screen | shares compounds with GPR7 antag | inhibition, % at 4.4 µM | 2,400 compounds, 62% hits | MCHR1-expressing cells, fluorescence antagonist assay; in the data active means inhibition above about 22%;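 further: 0% = vehicle with agonist and 100% = vehicle without agonist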
# * marks the source's active call; other numbers are inactive results; · = no result given. This is a sample that favours compounds with a hit; in the whole collection about 1.9% have one here.
SMILES,core dimer inh,HCV NS3 hel inh,p-CIP stab down,GPR7 antag,DNA FID counter,GPR7 antag cf,MCHR1 antagonist
COc1ccc(CCNC(=O)C/C(C)=N/NC(=O)c2ccc([N+](=O)[O-])cc2Cl)cc1OC,9.9,-11.8,3.0,-12.1,-9.2,·,·
CC1CCC2(CC1)NC(=O)N(CC(=O)Nc1ccc3c(c1)OCCO3)C2=O (configuration not stated),-1.9,-0.1,-14.3,-0.3,1.1,·,·
C=CCCC(=O)NC1CC(C)(C)Cc2c1cnn2-c1ccc(OC)cc1 (configuration not stated),0.8,4.5,-3.1,26.4*,-38.0,1.0,-0.9
CCOC(=O)C1(CC2CCCCO2)CCN(C2CCSCC2)CC1 (configuration not stated),-3.0,-6.7,-8.6,25.1*,-5.2,37.2*,22.7*
COc1ccc(C2CC2/C(=N/O)c2ccccn2)cc1 (configuration not stated),0.4,5.3,2.0,28.3*,-8.7,26.2*,17.5
O=C(/C=C/c1ccc(Cl)cc1)c1cccnc1,7.8,-0.9,-1.3,28.6*,0.4,50.8*,78.3*
O=C(COC(=O)c1ccccc1F)c1ccc(-n2nncc2-c2ccco2)cc1,27.9,12.2,2.5,21.5*,-28.1,7.3,26.3*
CCCn1c(=N)c(C(=O)NCc2ccc3c(c2)OCO3)cc2c(=O)n3cccc(C)c3nc21,12.7,-3.0,5.0,-2.3,8.0,·,·
CC(C)(C)c1ccc(C(=O)CC(Sc2ccc(Cl)cc2)C(=O)O)cc1 (configuration not stated),5.5,15.6,-15.2,1.8,-8.6,·,·
CCC(C)(C(=O)NC1CCCC1)N(C(=O)CNC(=O)c1ccccc1)c1c(C)n(C)n(-c2ccccc2)c1=O (configuration not stated),2.4,0.4,-5.8,-1.3,-37.2,·,·
O=S(=O)(c1ccc(OC(F)(F)F)cc1)N1CCC(O)(c2cccc(C(F)(F)F)c2)CC1,-12.0,-1.1,-19.6,39.1*,-18.0,44.5*,45.5*
Cc1ccc(NC(=O)c2cc(C(C)(C)C)nn2Cc2ccccc2)cc1,-2.0,-6.7,5.5,-20.3,-26.8,·,·
CCN(C(=O)Cn1cc(C(=O)C(=O)N2CCOCC2)c2ccccc21)c1ccccc1,-9.3,0.5,-0.5,5.0,-41.2,·,·
N#CC(C#N)=Cc1cnc(N2CCN(c3ccccc3)CC2)s1,3.4,23.6,-3.5,40.7*,-0.3,12.3,42.2*
CCC(CC)CN1C(Nc2ccccc2)=NC[C@@H]1C,4.5,9.0,-1.8,-6.0,-6.5,·,·
Cc1ccc2nc(-c3ccc(N4C(=N)SC5CS(=O)(=O)CC54)cc3)sc2c1 (configuration not stated),-8.3,-23.7,-16.2,7.4,13.0,·,·
C[C@H](NC(=O)C1CC(=O)N(c2ccc3c(c2)OCCO3)C1)C(=O)NCc1ccco1 (some centres not stated),-6.4,-6.5,-4.8,-5.1,-2.3,·,·
CCOCCCn1c(=N)c(C(=O)NCc2ccc3c(c2)OCO3)cc2c(=O)n3ccccc3nc21,·,-3.5,-5.3,22.1*,16.7,29.3*,19.3
CCCC[N+](CC#CCO)(CC#Cc1ccccc1)CCCC,3.8,1.5,-3.3,25.2*,-0.8,25.4*,25.8*
COc1ccccc1NC(=O)CN1CCC(C(=O)c2ccc(F)cc2)CC1,8.4,-14.5,12.6,2.6,-15.6,·,·
Cc1cc(C(=O)COc2cccnc2[N+](=O)[O-])c(C)n1Cc1cccs1,2.2,15.6,-6.6,-9.7,-7.0,·,·
Cc1ccc(NC(=S)N2CCN(S(=O)(=O)c3ccccc3)CC2)cc1C,·,-8.4,-0.9,-6.5,-24.2,·,·
CC1CCCN(S(=O)(=O)c2ccc(S(=O)(=O)NC(C)c3cccs3)cc2)C1 (configuration not stated),-0.4,-9.0,-11.3,47.9*,-27.3,53.2*,31.9*
COCCCNC(=O)c1ccc2c(=O)n(CC3CCCO3)c(=S)[nH]c2c1 (configuration not stated),-0.5,-1.2,-14.1,1.5,-15.9,·,·
CC(NC(=O)CCNS(=O)(=O)c1ccc2c(c1)oc(=O)n2C)c1ccccc1 (configuration not stated),9.2,2.1,-9.1,-18.2,-4.8,·,·
SMILES,core dimer inh,HCV NS3 hel inh,p-CIP stab down,GPR7 antag,DNA FID counter,GPR7 antag cf,MCHR1 antagonist
Cc1ccnc(Nc2nc(-c3ccc(O)c(O)c3)cs2)c1,-16.9,-9.8,-3.2,40.6*,3.6,56.9*,48.3*
COc1ccc2c(Cl)c(C(=O)N/N=C3\CCCC(=O)C3)sc2c1,1.9,24.3,-100.1,24.3*,-11.8,10.9,27.7*
Nc1ncccc1OCc1ccc(Br)cc1,-2.9,-8.1,-0.5,-3.8,-1.2,·,·
Fc1ccc(C(c2nnnn2C2CCCC2)N(Cc2ccco2)CC2CCCO2)cc1 (configuration not stated),11.9,1.9,-13.5,31.7*,-29.5,43.5*,53.2*
CC(=O)Nc1ccc2cc3ccc(NC(C)=O)cc3nc2c1,-43.4,2.5,-576.5,14.8*,55.9*,-7.6,-5.7
COc1ccc(/C=C2\SC(=O)N(CC(=O)Nc3ccc(F)cc3)C2=O)cc1O,1.9,-0.1,4.6,28.6*,4.1,0.5,6.1
CC1(c2ccc([N+](=O)[O-])cc2)NC(=O)NC1=O (configuration not stated),-6.2,7.9,0.6,-3.8,-4.3,·,·
CCCn1c2ccccc2c2cnn(CC(=O)N3CCN(C4CCCCC4)CC3)c(=O)c21,16.2,-7.8,3.1,-12.9,7.1,·,·
CCOC(=O)C1(Cc2cccc(Cl)c2)CCCN(C(=O)CCSC)C1 (configuration not stated),4.5,-5.5,-1.7,29.5*,-43.9,7.0,11.5
O=C(NCCc1ccco1)C(=O)NCC1OCCCN1S(=O)(=O)c1ccc(F)cc1 (configuration not stated),3.6,19.7,-5.2,23.7*,-17.0,-1.0,2.0
Cc1ccc(S(=O)(=O)N2[C@@H](c3ccc(Cl)cc3)C(C(=O)O)=CC[C@H]2c2cccs2)cc1,15.7,·,·,·,·,·,·
Cc1ccc(C)c(N2CCN(CCCNC(=O)Cn3cccc3C(=O)c3ccccc3C)CC2)c1,-5.7,-33.8,-6.2,28.4*,37.9*,35.5*,65.1*
Clc1nssc1=Nc1ccc(Br)cc1,·,-1.6,-0.4,-7.8,1.0,·,·
CNC(=S)N(CCc1c(C)[nH]c2ccc(OC)cc12)Cc1ccco1,-5.3,-6.3,-10.7,4.4,-11.3,·,·
COC(=O)c1[nH]c2cc(OC)c(OC)cc2c1/C=N/Nc1ccccc1,-34.0,-15.0,-0.9,-3.4,6.8,·,·
COc1ccc(S(=O)(=O)N2CC(C)N(C(=O)N(C)C)C2C(C)C)cc1 (configuration not stated),4.0,-3.3,-7.9,-1.4,-17.0,·,·
CCOC(=O)c1cc2ccccc2n1CCN(CC)CC,0.1,1.8,-11.1,31.3*,7.8,6.1,6.5
CCOc1ccc(N(C)S(=O)(=O)c2cc(-c3cc(C)no3)ccc2CC)cc1,-0.1,-7.4,13.4,6.5,-28.9,·,·
O=S(=O)(NCc1ccccn1)c1cc(C(F)(F)F)ccc1Cl,-0.9,3.2,-4.4,2.4,2.6,·,·
Cc1ccc(S(=O)(=O)NCc2ccc(C(=O)NCc3cccnc3)cc2)cc1,-1.9,-3.5,-18.4,22.7*,-24.0,-4.0,0.1
